Published values pooled from the literature.
Lines come from different studies, so protocols differ.
Target: Beta-adrenergic receptor kinase 1 (GRK2, Homo sapiens, UniProt P25098)
Residues used in one study (P25098 1-689): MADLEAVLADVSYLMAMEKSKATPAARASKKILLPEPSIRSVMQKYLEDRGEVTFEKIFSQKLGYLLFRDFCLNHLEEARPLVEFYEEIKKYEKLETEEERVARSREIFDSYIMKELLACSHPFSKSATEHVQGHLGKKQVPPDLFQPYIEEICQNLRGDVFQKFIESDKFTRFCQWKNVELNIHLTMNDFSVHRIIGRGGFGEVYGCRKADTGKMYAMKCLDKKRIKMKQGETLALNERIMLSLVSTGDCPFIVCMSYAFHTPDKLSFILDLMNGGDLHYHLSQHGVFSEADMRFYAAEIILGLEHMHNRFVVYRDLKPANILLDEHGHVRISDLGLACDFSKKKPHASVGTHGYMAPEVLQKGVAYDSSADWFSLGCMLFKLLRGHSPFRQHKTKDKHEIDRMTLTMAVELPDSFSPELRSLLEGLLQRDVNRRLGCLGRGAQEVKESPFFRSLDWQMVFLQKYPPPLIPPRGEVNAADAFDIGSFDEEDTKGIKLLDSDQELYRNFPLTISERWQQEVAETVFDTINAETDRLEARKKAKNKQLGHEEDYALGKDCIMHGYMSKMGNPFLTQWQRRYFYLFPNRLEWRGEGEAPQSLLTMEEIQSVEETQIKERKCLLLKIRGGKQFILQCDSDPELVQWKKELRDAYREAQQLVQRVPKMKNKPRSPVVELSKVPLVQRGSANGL

COc1ncc2cc3ccccc3nc2c1C#N  remaining binding (cell-free assay; competition with immobilised ligand; 5 µM): 100%
Cc1cnc(Nc2ccc(C(=O)N3CCC(N4CCCC4)CC3)cc2)nc1-c1cc2ccccc2s1  remaining binding (binding; competition with immobilised ligand; 1 µM): 56%
CO[C@@H](C)c1c(Nc2ccc([C@@H](N(C)C(=O)C3CCS(=O)(=O)CC3)C(F)(F)F)cc2)cnc2cc(Cl)nn12  remaining binding (cell-free assay; competition with immobilised ligand; 1 µM): 92%
O=C(c1ccc(Nc2ncc(Cl)c(-c3cc4ccccc4s3)n2)cc1)N1CCC(N2CCCC2)CC1  remaining binding (binding; competition with immobilised ligand; 1 µM): 71%
Nc1cnc(N2CCc3cc(S(=O)(=O)Nc4c(F)cc(Cl)cc4F)cc(N4CCCC4=O)c32)nc1  remaining binding (cell-free assay; competition with immobilised ligand; 1 µM): 100%
C=CC(=O)N1CCC(C(=O)NCC(=O)N2CCN(c3nc(-c4cnc(N)nc4C(F)F)nc(N4CCOCC4)n3)CC2)CC1  remaining binding (binding; competition with immobilised ligand; 1 µM): 100%
O=C(NCCCN1CCOCC1)c1ccc(Nc2nccc(-c3cc4ccccc4s3)n2)cc1  remaining binding (binding; competition with immobilised ligand; 1 µM): 65%
COc1cnc(Nc2cccc(S(N)(=O)=O)c2)nc1N1CCN(c2ccccc2)CC1  remaining binding (binding; competition with immobilised ligand; 1 µM): 88%
Cc1cnn2ncc(-c3ccnc(N(C)C)n3)c2c1  remaining binding (binding; 1 µM): 50%
O=C(NCC1CCOCC1)c1n[nH]cc1NC(=O)c1c(F)cccc1F  remaining binding (binding; competition with immobilised ligand; 1 µM): 71%
CN(C)c1ncc(F)c(-c2cnn3ncccc23)n1  remaining binding (binding; competition with immobilised ligand; 1 µM): 88%
CO[C@H]1CC[C@H](CNc2ccc(S(=O)(=O)NC(=O)c3ccc(N4CCN(CC5=C(c6ccc(Cl)cc6)CC(C)(C)CC5)CC4)cc3Oc3cnc4[nH]ccc4c3)cc2[N+](=O)[O-])CC1  remaining binding (cell-free assay; competition with immobilised ligand; 1 µM): 85%
CN(C)c1nccc(-c2cnn3ncccc23)n1  remaining binding (binding; competition with immobilised ligand; 1 µM): 74%
c1ccc(N2CCN(Cc3nc4ccccc4[nH]3)CC2)nc1  remaining binding (binding; competition with immobilised ligand; 1 µM): 90%
F[C@@H]1CCN(c2nccc(-c3cnn4ncccc34)n2)C1  remaining binding (binding; 1 µM): 54%
Cc1c(C(=O)O)cc(-c2ccc(C3CCNCC3)cc2)c2ccc(-c3ccc(C(F)(F)F)cc3)cc12  remaining binding (binding; competition with immobilised ligand; 1 µM): 100%
C[C@H]1CCN(c2nccc(-c3cnn4ncccc34)n2)C1  remaining binding (binding; competition with immobilised ligand; 1 µM): 50%
CNC(=O)Nc1ccc2c(c1)CC[C@@]21OC(=O)N(CC(=O)N(Cc2ccc(F)cc2)[C@@H](C)C(F)(F)F)C1=O  remaining binding (cell-free assay; competition with immobilised ligand; 1 µM): 74%
c1cnn2ncc(-c3ccnc(N4CCC45COC5)n3)c2c1  remaining binding (binding; competition with immobilised ligand; 1 µM): 48%
C[C@@H](c1ccc(-n2cnc3c(N)ncnc32)cc1)N1CCc2nn(C)c(Cc3ccccc3)c2C1=O  remaining binding (binding; competition with immobilised ligand; 0.1 µM): 67%
